A selection: hits, their analogues and other compounds. The true share with any hit is near 2.9%.
PGC1a acetyl inh: lowers PGC1a acetylation signal in U2OS cells | inhibition, % at 15.6 µM | hit rate 0.17% among 350,000 | AlphaScreen anti-acetyl-lysine; with virally co-expressed GCN5 acetyltransferase;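 active = every replicate shows inhibition of at least 40%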
Cneo AK release: Cryptococcus neoformans lysis via adenylate kinase release; lysis activity, % at 15 µM; C. neoformans lysis, adenylate kinase release luminescence, 4 h; normalised: neutral wells 0, clomiphene wells 100; hit rate 0.2% among 360,000;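 active = mean lysis activity across replicates of at least 80%, whatever share of replicates individually reach that level; inactive = mean lysis activity below 80%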
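Assay system: C. neoformans cells. Amount: yeast cell density of 5 × 10^6 cells/mL. Technique: AK luminescence. Buffer or medium: YPD. Times: static 4 h at 37 °C with compound, 1 h detection. Dosing: single-point compound dose. Read-out: lysis from increased AK signal.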
Vif imaging: blocks HIV Vif function; inhibition, % at 7.49 µM; AID 602346; HEK293T cells, Vif self-association by quenched fluorescence, imaging, 24 h; hit rate 0.35% among 340,000; in the data active = inhibition above about 50%, passing the limit was not always enough
FGF22 binding: shifts melting point of recombinant human FGF22; AID 651658; recombinant FGF22 thermal shift, SYPRO orange fluorescence; percent of sucrose octasulfate shift, DMSO zero; Q9HCT0; activity (Tm shift, normalised), % at 9.99 µM; hit rate 1.5% among 340,000;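 active = mean Tm shift, scaled 0 neutral to 100 positive control, at about 1.3% or above, every replicate too, limit read from the data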
Target sequence (Q9HCT0 whole entry, looked up): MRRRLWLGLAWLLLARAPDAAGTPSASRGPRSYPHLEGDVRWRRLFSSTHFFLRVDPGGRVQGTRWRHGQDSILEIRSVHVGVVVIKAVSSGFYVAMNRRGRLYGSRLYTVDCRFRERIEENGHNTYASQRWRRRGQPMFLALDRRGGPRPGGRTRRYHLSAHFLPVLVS
PglD DTNB: inhibitors of Campylobacter jejuni PglD acetyltransferase. inhibition, % at 12.5 µM. hit rate 0.098% among 360,000. purified PglD enzyme, DTNB colorimetric CoA detection; in the data active = inhibition above about 16%, passing the limit was not always enough
rRNA inh HTS: inhibitors of bacterial rRNA selective over humanized ribosomes; GFP signal change (wild-type ribosome), % (test concentration not listed); hit rate 1.6% among 350,000; E. coli WT GFP vs humanized-ribosome RFP mutants, fluorescence, 24 h; hits give low values; DMSO median 0, no signal -100;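 active = significant combined selectivity score with lowered wild-type GFP, culture density cut under 30%, mutant RFP and density less affected; inactive = any of these conditions unmet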
Numbers stand for hits; n = inactive; x = no result shown.

SMILES	PGC1a acetyl inh	Cneo AK release	Vif imaging	FGF22 binding	PglD DTNB	rRNA inh HTS
CN(C)CC(=O)N1[C@H](CO)[C@@H](c2ccccc2)C12CN(C(=O)C1CCCC1)C2	x	x	x	x	x	n
CCOC(=O)CNC(=O)C1Cc2ccccc2CN1S(=O)(=O)c1cccs1 (stereo not given)	n	x	n	43	x	n
CCNC(=O)n1cc(-n2cncn2)c(-c2ccccc2)n1	n	n	n	43.4	n	n
COc1ccc2c3c([nH]c2c1)[C@H](CO)N(C(=O)C1CCC1)CC31CN(S(C)(=O)=O)C1	n	x	x	n	x	n
Cc1noc(C)c1C(c1ccccc1)c1ccccc1	n	x	n	n	x	-46.6
O=C(CSc1ncnc2c1cnn2-c1ccccc1)Nc1ccc2c(c1)OCO2	n	x	n	x	x	x
C[C@H](CO)N1C[C@H](C)[C@@H](CN(C)C(=O)C2CCC2)Oc2cc(-c3cccnc3)ccc2S1(=O)=O	n	n	x	n	n	n
Cc1noc(C)c1S(=O)(=O)N(C)C[C@H]1Oc2ccc(NC(=O)Nc3ccc(C(F)(F)F)cc3)cc2C(=O)N([C@H](C)CO)C[C@@H]1C	x	x	x	x	x	n
Cc1noc(C)c1NC(=O)Nc1ccc2c(c1)C(=O)N([C@@H](C)CO)C[C@H](C)[C@H](CN(C)S(C)(=O)=O)O2	n	n	x	n	n	n
Cc1cc(C)nc(/N=C(\N)Nc2ccc3c(c2)OCCO3)n1	x	x	n	x	x	x
Oc1ccccc1/C=N/Nc1nc2ccccc2o1	41	n	n	n	n	n
O=C1CC(C(=O)Nc2ccc(Cl)cc2)n2ncnc2N1 (stereo not given)	n	x	n	n	x	n
CN(C[C@H]1N[C@@H](CO)[C@@H]1c1ccc(C2=CCCC2)cc1)C(=O)c1ccc(F)cc1	79	n	x	n	n	n
COC(=O)c1ccc(Oc2coc3cc(OCc4cnn(-c5ccccc5)c4)ccc3c2=O)cc1	n	n	142	x	n	x
CCS(=O)(=O)NCC[C@H]1CC[C@H](NS(=O)(=O)c2cccc(F)c2)[C@@H](CO)O1	n	n	x	n	n	n
O=S(=O)(Nc1ccc2nc(C(F)(F)F)[nH]c2c1)c1ccccc1	n	n	x	x	n	x
COCc1cc(C)nc(OCC(=O)N/N=C/c2ccccc2O)c1C#N	x	x	n	44.0	x	n
CCCOc1ccc(-c2c(C(=O)N/N=C/c3ccc(C)cc3)nnn2-c2nonc2N)cc1	n	n	54	n	n	n
O=C(N[C@@H]1CC[C@@H](CCn2cc(-c3ccccc3)nn2)O[C@H]1CO)c1cnccn1	n	96.1	x	n	n	n
N#Cc1c(-c2ccccc2)cc(C2CC2)nc1SCC(=O)c1cccs1	n	n	85.9	x	n	x
CC(=O)Cn1c(=O)c2c(nc3n2CCCN3Cc2ccccc2)n(C)c1=O	n	n	n	n	n	n
CCCN1C[C@H](C)[C@H](OC)CN(C)C(=O)c2cc(NC(=O)c3cccc(F)c3)ccc2OC[C@H]1C	n	n	x	n	n	n
CC(C)(C)c1ccc(CC(=O)N2CCC2(C)C(=O)NS(=O)(=O)c2cccc(C#N)c2)cc1 (stereo not given)	x	n	n	n	n	n
CCCCN1C(=O)CC(SC2CC(=O)N(CCCC)C2=O)C1=O (stereo not given)	n	n	n	43	n	n
Cn1c(=O)cc(Nc2ccccc2)[nH]c1=O	n	n	n	n	n	n
SMILES	PGC1a acetyl inh	Cneo AK release	Vif imaging	FGF22 binding	PglD DTNB	rRNA inh HTS
CCOC(=O)CCC(=O)NCc1ccc2c(c1)cc(C)n2C	n	n	n	x	n	x
O=C(NCC1CCCO1)C1CCN(C2CCN(Cc3ccco3)CC2)CC1 (stereo not given)	n	n	n	44	n	n
O=S(=O)(N[C@@H]1CC[C@@H](CCNS(=O)(=O)c2ccccc2Cl)O[C@H]1CO)c1ccccc1	62	n	x	n	n	n
COc1ccc(N(C(=O)c2cnsn2)C(C(=O)NC2CCCCC2)c2ccncc2)cc1 (stereo not given)	x	x	n	43.0	x	n
O=C(CSc1nc(NS(=O)(=O)c2ccccc2)cc(=O)[nH]1)Nc1ccc(F)cc1	n	n	n	x	25	x
COc1ccccc1C(=O)Nc1ccc2c(c1)C(=O)N(C)C[C@H](OC)[C@H](C)CN(C)[C@@H](C)CO2	n	n	x	n	n	n
COC(=O)/C(=C\c1ccc(O)cc1)c1nc2ccccc2[nH]1	x	x	n	44	x	n
CCS(=O)(=O)c1ccc(O)c(NC(=O)COc2ccc(OC)cc2)c1	n	n	n	x	n	x
Cc1[nH]n(-c2nc(-c3ccc(Cl)cc3)cs2)c(=O)c1N=Nc1ccc(O)cc1	n	x	n	43	x	n
CCOc1ccc2nc(SCC(=O)Nc3ccc4c(c3)OCCO4)[nH]c2c1	n	n	n	x	n	x
Cc1cc(Oc2ccc(Cl)cc2)nc(-c2ccccn2)n1	n	n	n	n	n	-32.7
Cc1noc(C)c1S(=O)(=O)Nc1ccc2c(c1)CC(=O)N([C@@H](C)CO)C[C@@H](C)[C@H](CN(C)S(C)(=O)=O)O2	n	n	x	n	n	n
Cc1cccc(OC(C)C(=O)OCC(=O)N2CCN(c3ccccc3)CC2)c1 (stereo not given)	x	x	n	44	x	x
CCOc1ccccc1N1CCN(S(=O)(=O)c2cccs2)CC1	x	n	n	n	n	-23.8
Cc1oc2ccc(O)cc2c1C(=O)c1ccc(Br)cc1	x	x	n	n	x	-23
C=CCOC(=O)C1=C(C)NC(=S)NC1/C=C/c1ccccc1 (stereo not given)	n	n	n	x	n	x
COc1ccccc1/C=C/C(=O)Nc1nc(N)n(-c2ccccc2)n1	n	x	n	n	x	-25
Cc1ccc(CSCC(=O)NCc2ccc3c(c2)OCO3)cc1	n	x	n	n	x	-23
O=C(Cc1ccc(NC(=O)C2CCN(C(=O)CCc3ccccc3)CC2)cc1)Nc1cccc(C(=O)N2CCCC2)c1	x	x	x	n	x	n
CCCCCCCCCCCCCCCC[n+]1ccc(C(N)=O)cc1	n	n	n	x	n	x
COc1ccc(NC(=O)N(C)C[C@H]2Oc3ncc(-c4cccnc4)cc3C(=O)N([C@H](C)CO)C[C@@H]2C)cc1	n	n	x	n	n	n
C[C@H](CO)N1C[C@H](C)[C@@H](CN(C)C(=O)N[C@H](C)c2ccccc2)OCc2ccccc2-c2c(n(C)c3ccccc23)C1=O	n	n	x	n	n	n
O=C(/C=C/c1ccccc1Cl)N(Cc1cccs1)C1CCS(=O)(=O)C1 (stereo not given)	n	n	n	n	n	-35
C/C(CC1CC(COCC(C)C)OC1=O)=N\Nc1nc(-c2ccccc2)cs1 (stereo not given)	n	n	n	x	n	x
CC(C)C[C@H]1CNC(=O)C(=O)N1C[C@@H]1CCCN1C[C@H](Cc1ccc(O)cc1)N1C[C@H](Cc2ccccc2)N(CC2CCCCC2)C(=O)C1=O	x	x	x	n	x	-29.2
O=C(COc1ccc(S(=O)(=O)NC2CCCC2)cc1)NCC1CCCO1 (stereo not given)	n	x	n	43	x	n

High-throughput results: PubChem BioAssay, Broad Institute
